In brackets after ≈: the same amount, converted by molar mass.
Assays:
Format in all cases: functional
Talaromyces marneffei [1] = assay: Ratio of MFC to MIC for Penicillium marneffei
Outline: (§1)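 MFC: 0.1 ml from each MIC tube was spread on agar and colonies were counted after 48 h at 35 °C. MFC is the lowest concentration killing 99.9% of the inoculum. The MFC/MIC ratio was then calculated to classify activity as fungistatic or fungicidal.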

Staphylococcus aureus [2] = assay: Antibacterial activity against Staphylococcus aureus ATCC 25923 after 24 hrs by disc diffusion method
Outline: (§2)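 Agar disc diffusion. A standard inoculum of […] c.f.u./ml (0.5 McFarland) was spread evenly on agar. 6 mm Whatman no. 1 paper discs, dry-heat sterilized (140 °C, 1 h), were soaked in test compound and placed on nutrient agar. Plates were inverted and incubated 24 h at 37 °C. Read-out: diameter of the inhibition zone.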

Streptococcus pyogenes [3] = assay: Antibacterial activity against Streptococcus pyogenes after 18 to 24 hrs
[4] = system: Trichophyton mentagrophytes; assay: Ratio of MFC to MIC for Trichophyton mentagrophytes; outline: as §1
Klebsiella pneumoniae [5] = assay: Antibacterial activity against Klebsiella pneumoniae after 24 hrs by disc diffusion method; outline: as §2
Pseudomonas aeruginosa [6] = assay: Antibacterial activity against Pseudomonas aeruginosa ATCC 27853 after 24 hrs by two fold dilution technique; conditions: ATCC 27853, 24 h
Outline: (§3)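 Broth dilution MIC. Nutrient broth held log two-fold serial dilutions of compound and was inoculated with about 5 × 10⁵ c.f.u./ml of actively dividing bacteria. Incubation was 24 h at 37 °C, with growth checked visually and spectrophotometrically. MIC is the lowest concentration arresting growth.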

[7] = system: Trichophyton mentagrophytes; assay: Antifungal activity against Trichophyton mentagrophytes after 48 hrs by disk diffusion method
Outline: (§4)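 Agar well diffusion with compounds in DMSO. The dish was lawned with a saline spore suspension, excess decanted, and dried 1 h at 37 °C. Wells were punched. Read-out: inhibition zone in mm. Griseofulvin served as standard and DMSO as negative control.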

Escherichia coli [8] = assay: Antibacterial activity against Escherichia coli ATCC 25922 after 24 hrs by disc diffusion method; outline: as §2
Streptococcus pyogenes [9] = assay: Antibacterial activity against Streptococcus pyogenes after 24 hrs by disc diffusion method; outline: as §2
Escherichia coli [10] = assay: Antibacterial activity against Escherichia coli ATCC 25922 after 24 hrs by two fold dilution technique; conditions: ATCC 25922, 24 h; outline: as §3
Klebsiella pneumoniae [11] = assay: Antibacterial activity against Klebsiella pneumoniae after 18 to 24 hrs
Candida albicans [12] = assay: Ratio of MFC to MIC for Candida albicans; outline: as §1
Aspergillus fumigatus [13] = assay: Ratio of MFC to MIC for Aspergillus fumigatus; outline: as §1
Streptococcus pyogenes [14] = assay: Antibacterial activity against Streptococcus pyogenes after 24 hrs by two fold dilution technique; outline: as §3
Pseudomonas aeruginosa [15] = assay: Antibacterial activity against Pseudomonas aeruginosa ATCC 27853 after 18 to 24 hrs
Klebsiella pneumoniae [16] = assay: Antibacterial activity against Klebsiella pneumoniae after 24 hrs by two fold dilution technique; outline: as §3
Pseudomonas aeruginosa [17] = assay: Antibacterial activity against Pseudomonas aeruginosa ATCC 27853 after 24 hrs by disc diffusion method; outline: as §2
Escherichia coli [18] = assay: Antibacterial activity against Escherichia coli ATCC 25922 after 18 to 24 hrs
Candida albicans [19] = assay: Antifungal activity against Candida albicans after 48 hrs by two fold dilution technique
Outline: (§5)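 Broth MIC. Broth with log two-fold serial dilutions of compound was inoculated with about 1.6 × 10⁴–6 × 10⁴ c.f.u./ml of fungus and incubated 48 h at 35 °C. MIC is the lowest concentration arresting fungal growth.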

Talaromyces marneffei [20] = assay: Antifungal activity against Penicillium marneffei after 48 hrs by two fold dilution technique; outline: as §5
Talaromyces marneffei [21] = assay: Antifungal activity against Penicillium marneffei after 48 hrs by disk diffusion method; outline: as §4
Staphylococcus aureus [22] = assay: Antibacterial activity against Staphylococcus aureus ATCC 25923 after 24 hrs by two fold dilution technique; conditions: ATCC 25923, 24 h; outline: as §3
[23] = system: Trichophyton mentagrophytes; assay: Antifungal activity against Trichophyton mentagrophytes after 48 hrs by two fold dilution technique; outline: as §5
Candida albicans [24] = assay: Antifungal activity against Candida albicans after 48 hrs by disk diffusion method; outline: as §4
Staphylococcus aureus [25] = assay: Antibacterial activity against Staphylococcus aureus ATCC 25923 after 18 to 24 hrs
Aspergillus fumigatus [26] = assay: Antifungal activity against Aspergillus fumigatus after 48 hrs by two fold dilution technique; outline: as §5
Aspergillus fumigatus [27] = assay: Antifungal activity against Aspergillus fumigatus after 48 hrs by disk diffusion method; outline: as §4
Escherichia coli [28] = assay: Antibacterial activity against Escherichia coli ATCC 25922 at 30 ug after 24 hrs by disc diffusion method; conditions: ATCC 25922, 24 h, read-out: DIZ; outline: as §2
Staphylococcus aureus [29] = assay: Antibacterial activity against Staphylococcus aureus ATCC 25923 at 30 ug after 24 hrs by disc diffusion method; conditions: ATCC 25923, 24 h, read-out: DIZ
Outline: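 Disc diffusion. Inoculum of […] c.f.u./ml (0.5 McFarland) spread on sterile nutrient agar plates. 6 mm Whatman no. 1 paper discs, dry-heat sterilised at 140 °C for 1 h, soaked in a known concentration of compound, then placed on the agar. DMSO disc as negative control. Plates inverted, incubated 24 h at 37 °C. Zone of inhibition diameter measured in mm.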

Streptococcus pyogenes [30] = assay: Antibacterial activity against Streptococcus pyogenes at 30 ug after 24 hrs by disc diffusion method; conditions: read-out: DIZ; outline: as §2
Klebsiella pneumoniae [31] = assay: Antibacterial activity against Klebsiella pneumoniae at 30 ug after 24 hrs by disc diffusion method; conditions: read-out: DIZ; outline: as §2
Pseudomonas aeruginosa [32] = assay: Antibacterial activity against Pseudomonas aeruginosa ATCC 27853 at 30 ug after 24 hrs by disc diffusion method; conditions: ATCC 27853, 24 h, read-out: DIZ; outline: as §2

## CCCCCC[C@@H](O)C/C=C\CCCCCCCc1nnc(Nc2ccccc2)o1
Talaromyces marneffei [1]
  Ratio: 8
Staphylococcus aureus [2]
  diameter of the inhibition zone (DIZ): 20.2 mm
Streptococcus pyogenes [3]
  MBC: 12.5 µg/mL (≈ 30.2 µM)
[4]
  Ratio: 4
Klebsiella pneumoniae [5]
  diameter of the inhibition zone (DIZ): 19.7 mm
Pseudomonas aeruginosa [6]
  MIC: 6.25 µg/mL (≈ 15.1 µM)
[7]
  diameter of the inhibition zone (DIZ): 17.5 mm
Escherichia coli [8]
  diameter of the inhibition zone (DIZ): 22.8 mm
Streptococcus pyogenes [9]
  diameter of the inhibition zone (DIZ): 21.2 mm
Escherichia coli [10]
  MIC: 6.25 µg/mL (≈ 15.1 µM)
Klebsiella pneumoniae [11]
  MBC: 6.25 µg/mL (≈ 15.1 µM)
Candida albicans [12]
  Ratio: 4
Aspergillus fumigatus [13]
  Ratio: 4
Streptococcus pyogenes [14]
  MIC: 6.25 µg/mL (≈ 15.1 µM)
Pseudomonas aeruginosa [15]
  MBC: 50 µg/mL (≈ 121 µM)
Klebsiella pneumoniae [16]
  MIC: 6.25 µg/mL (≈ 15.1 µM)
Pseudomonas aeruginosa [17]
  diameter of the inhibition zone (DIZ): 25.6 mm
Escherichia coli [18]
  MBC: 25 µg/mL (≈ 60.4 µM)
Candida albicans [19]
  MFC: 100 µg/mL (≈ 242 µM)
  MIC: 25 µg/mL (≈ 60.4 µM)
Talaromyces marneffei [20]
  MFC: 100 µg/mL (≈ 242 µM)
  MIC: 12.5 µg/mL (≈ 30.2 µM)
Talaromyces marneffei [21]
  diameter of the inhibition zone (DIZ): 13.9 mm
Staphylococcus aureus [22]
  MIC: 6.25 µg/mL (≈ 15.1 µM)
[23]
  MFC: 50 µg/mL (≈ 121 µM)
  MIC: 12.5 µg/mL (≈ 30.2 µM)
Candida albicans [24]
  diameter of the inhibition zone (DIZ): 23.3 mm
Staphylococcus aureus [25]
  MBC: 12.5 µg/mL (≈ 30.2 µM)
Aspergillus fumigatus [26]
  MFC: 50 µg/mL (≈ 121 µM)
  MIC: 12.5 µg/mL (≈ 30.2 µM)
Aspergillus fumigatus [27]
  diameter of the inhibition zone (DIZ): 20.7 mm

## CCCCC/C=C\CC[C@H](O)CCCCCCCc1nnc(Nc2ccccc2)o1
Talaromyces marneffei [1]
  Ratio: 4
Staphylococcus aureus [2]
  diameter of the inhibition zone (DIZ): 21.1 mm
Streptococcus pyogenes [3]
  MBC: 25 µg/mL (≈ 60.4 µM)
[4]
  Ratio: 2
Klebsiella pneumoniae [5]
  diameter of the inhibition zone (DIZ): 20.2 mm
Pseudomonas aeruginosa [6]
  MIC: 6.25 µg/mL (≈ 15.1 µM)
[7]
  diameter of the inhibition zone (DIZ): 18.7 mm
Escherichia coli [8]
  diameter of the inhibition zone (DIZ): 21.6 mm
Streptococcus pyogenes [9]
  diameter of the inhibition zone (DIZ): 20.1 mm
Escherichia coli [10]
  MIC: 6.25 µg/mL (≈ 15.1 µM)
Klebsiella pneumoniae [11]
  MBC: 25 µg/mL (≈ 60.4 µM)
Candida albicans [12]
  Ratio: 2
Aspergillus fumigatus [13]
  Ratio: 2
Streptococcus pyogenes [14]
  MIC: 6.25 µg/mL (≈ 15.1 µM)
Pseudomonas aeruginosa [15]
  MBC: 50 µg/mL (≈ 121 µM)
Klebsiella pneumoniae [16]
  MIC: 6.25 µg/mL (≈ 15.1 µM)
Pseudomonas aeruginosa [17]
  diameter of the inhibition zone (DIZ): 19.4 mm
Escherichia coli [18]
  MBC: 25 µg/mL (≈ 60.4 µM)
Candida albicans [19]
  MFC: 25 µg/mL (≈ 60.4 µM)
  MIC: 12.5 µg/mL (≈ 30.2 µM)
Talaromyces marneffei [20]
  MFC: 100 µg/mL (≈ 242 µM)
  MIC: 25 µg/mL (≈ 60.4 µM)
Talaromyces marneffei [21]
  diameter of the inhibition zone (DIZ): 16.3 mm
Staphylococcus aureus [22]
  MIC: 12.5 µg/mL (≈ 30.2 µM)
[23]
  MFC: 50 µg/mL (≈ 121 µM)
  MIC: 25 µg/mL (≈ 60.4 µM)
Candida albicans [24]
  diameter of the inhibition zone (DIZ): 23.2 mm
Staphylococcus aureus [25]
  MBC: 12.5 µg/mL (≈ 30.2 µM)
Aspergillus fumigatus [26]
  MFC: 50 µg/mL (≈ 121 µM)
  MIC: 25 µg/mL (≈ 60.4 µM)
Aspergillus fumigatus [27]
  diameter of the inhibition zone (DIZ): 21.6 mm

## O=C(N[C@H](CO)[C@H](O)c1ccc([N+](=O)[O-])cc1)C(Cl)Cl [CHLORAMPHENICOL]
Escherichia coli [28]
  zone of inhibition at 30 µg/disc: 27 mm
Streptococcus pyogenes [3]
  MBC: 12.5 µg/mL (≈ 38.7 µM)
Staphylococcus aureus [29]
  zone of inhibition at 30 µg/disc: 22 mm
Streptococcus pyogenes [30]
  zone of inhibition at 30 µg/disc: 23 mm
Pseudomonas aeruginosa [6]
  MIC: 6.25 µg/mL (≈ 19.3 µM)
Escherichia coli [10]
  MIC: 6.25 µg/mL (≈ 19.3 µM)
Klebsiella pneumoniae [11]
  MBC: 12.5 µg/mL (≈ 38.7 µM)
Streptococcus pyogenes [14]
  MIC: 6.25 µg/mL (≈ 19.3 µM)
Pseudomonas aeruginosa [15]
  MBC: 12.5 µg/mL (≈ 38.7 µM)
Klebsiella pneumoniae [16]
  MIC: 6.25 µg/mL (≈ 19.3 µM)
Escherichia coli [18]
  MBC: 12.5 µg/mL (≈ 38.7 µM)
Klebsiella pneumoniae [31]
  zone of inhibition at 30 µg/disc: 19 mm
Staphylococcus aureus [22]
  MIC: 6.25 µg/mL (≈ 19.3 µM)
Staphylococcus aureus [25]
  MBC: 12.5 µg/mL (≈ 38.7 µM)
Pseudomonas aeruginosa [32]
  zone of inhibition at 30 µg/disc: 32 mm

From ChEMBL document CHEMBL1155415, “Synthesis, characterization, and in vitro antimicrobial activities of 5-alkenyl/hydroxyalkenyl-2-phenylamine-1,3,4-oxadiazoles and thiadiazoles” (2010)
